This passage reports inhibition in vivo, Activity and ED50 results from ChEMBL document CHEMBL1122665, “Synthesis of thyrotropin-releasing hormone analogues. 1. Complete dissociation of central nervous system effects from thyrotropin-releasing activity” (1984).

Non-standard residues stand in square brackets, D forms with d. Residues, ends and D or L forms follow the SMILES beside them. *: point of attachment. Cha = N[C@@H](CC1CCCCC1)C(=O)O; pGlu = O=C1CC[C@@H](C(=O)O)N1; Nle = CCCC[C@H](N)C(=O)O; Nva = CCC[C@H](N)C(=O)O; Abu = CC[C@H](N)C(=O)O; tBu = CC(C)(C)*

For assay [1], the system named is Rattus norvegicus. Kind of assay: Inhibition of haloperidol catalepsy by less than 50% in a dose of 80 mg/kg, iv in adult male Wistar rats. It is filed as functional.
Assay [2] has as its system Rattus norvegicus. Kind of assay: Evaluated for hormonal (TSH) releasing activity in adult male albino rats after single intraperitoneal injection using radioimmunoassay; np-significant activity but not parallel TSH response to the lower and upper doses used. In kind it is functional, organism-based. The method, boiled down: (§1)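 Two-point assay in adult male albino rats: single ip injection at 1 and 10 μg. Blood drawn 15 min post-injection. Serum TSH measured by radioimmunoassay (NIAMDD rat TSH-RIA system). Relative potency expressed in percent, with synthetic TRH reference set at 100%.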

Assay [3] can be described thus: Evaluated for hormonal (TSH) releasing activity in adult male albino rats after single intraperitoneal injection using radioimmunoassay. It is filed as functional. The method, boiled down: as §1
In assay [4] the test system is Rattus norvegicus. The assay can be described thus: Anticataleptic effect at effective dose after intravenous administration in adult male Wistar rats. It is filed as functional. The method in brief: (§2)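 Haloperidol catalepsy induced in adult male Wistar rats by 4 mg/kg ip. Analogues given iv at 5 to 80 mg/kg, 2 h after haloperidol. Read-out is inhibition of catalepsy, taken as a measure of dopaminergic stimulation. Synthetic TRH served as reference standard.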

The test system of assay [5] is Rattus norvegicus. The assay can be described thus: Evaluated for hormonal (TSH) releasing activity in adult male albino rats after single intraperitoneal injection using radioimmunoassay; np -significant but not parallel TSH response to the lower and upper doses used. In kind it is functional, organism-based. The method in brief:
as §1

Assay [6] concerns Rattus norvegicus. The assay can be described thus: Evaluated for hormonal (TSH) releasing activity in adult male albino rats after single intraperitoneal injection using radioimmunoassay; np- significant activity but not parallel TSH response to the lower and upper doses used. It is filed as functional, organism-based. The method, boiled down: as §1
The subject of assay [7] is Rattus norvegicus. The assay can be described thus: Anticataleptic effect at effective dose after intravenous administration in adult male Wistar rats. It is filed as functional. The method in brief:
as §2

Setting [8] is: Rattus norvegicus, iv, read-out: ED50.

In general, inhibition in vivo refers to the share of the control response that was lost under treatment. The compound `CC(C)C[C@@H](NC(=O)[C@H]1CCC(=O)N1)C(=O)N1CCCC1` came in with an inhibition in vivo at 80 mg/kg in the assay on Rattus norvegicus [1] of 20%. Besides, in the assay with Rattus norvegicus [2], the Activity result is given as “Significant but not parallel”. One may read the ED50 as the dose at which the effect has come halfway, by size or by number of responders. On to `CCNC(=O)[C@H]1CCCN1C(=O)[C@@H](CC(C)C)NC(=O)[C@H]1CCC(=O)N1`, for which the Activity in assay [3] is 0%. Further, in the assay with Rattus norvegicus [4] (setting [8]), the ED50 turned out to be 56.6 mg/kg.

As to `CC(C)C[C@@H](NC(=O)[C@H]1CCC(=O)N1)C(=O)N1CCC[C@@H]1C(=O)NCCN(C)C`, the Activity in assay [3] was 0%. For the same compound, in the assay with Rattus norvegicus [1], the inhibition in vivo at 80 mg/kg amounted to 10%. Compound `CC(C)C[C@H](NC(=O)[C@@H]1CCC(=O)N1)C(=O)N1CCC[C@H]1C(N)=O` [listing 1 of 2 here] showed an Activity in assay [3] of 2.7%. Besides, the ED50 with Rattus norvegicus [4] was found to be 40 mg/kg. With `NC(=O)[C@@H]1CCCN1C(=O)[C@@H]1CCCN1C(=O)[C@@H]1CCC(=O)N1`, in the assay with Rattus norvegicus [4] (setting [8]), the ED50 was determined as 80 mg/kg. In the case of `CC(C)C[C@H](NC(=O)[C@@H]1CCC(=O)N1)C(=O)N1CCC[C@H]1C(N)=O` [listing 2 of 2 here], the Activity in assay [3] stood at 0%. For the same compound, the ED50 with Rattus norvegicus [4] (setting [8]) is 70 mg/kg. For the compound `CCCCCCCC[C@H](NC(=O)[C@@H]1CCC(=O)N1)C(=O)N1CCC[C@H]1C(N)=O`, the Activity result in the assay with Rattus norvegicus [5] is reported as “Significant but not parallel”. In the assay with Rattus norvegicus [1], this compound registered an inhibition in vivo at 80 mg/kg of 0%. Regarding `CC(C)C[C@H](NC(=O)[C@@H]1CCC(=O)N1)C(=O)N1CCC[C@@H]1C(N)=O`, the Activity in assay [3] worked out at 0%. Besides, the ED50 in the assay on Rattus norvegicus [4] (setting [8]) was > 80 mg/kg. As for `CC(C)C[C@@H](NC(=O)[C@@H]1CCC(=O)N1)C(=O)N1CCC[C@H]1C(N)=O`, the Activity in assay [3] amounted to 0%. In addition, the ED50 with Rattus norvegicus [4] (setting [8]) was > 80 mg/kg.

On to `COC(=O)[C@H]1CCCN1C(=O)[C@@H](CC(C)C)NC(=O)[C@H]1CCC(=O)N1`, for which the Activity in assay [3] came out at 0%. The compound also returned an inhibition in vivo at 80 mg/kg in the assay with Rattus norvegicus [1] of 0%. On to `CC(C)C[C@@H](NC(=O)[C@H]1CCC(=O)N1)C(=O)N1CCC[C@@H]1C(=O)O`, for which the Activity in assay [3] was 0.1%. The compound also had an inhibition in vivo at 80 mg/kg in the assay with Rattus norvegicus [1] of 0%. Taken in the same sequence, the figures for `CCCCCCCCCCNC(=O)[C@H]1CCCN1C(=O)[C@@H](CC(C)C)NC(=O)[C@H]1CCC(=O)N1` were 0% and 10%. With `NC(=O)[C@@H]1CCCN1C(=O)[C@@H]1CCCN1C(=O)[C@H]1CCC(=O)N1`, the Activity entry in the assay with Rattus norvegicus [6] is “Significant but not parallel”. Turning to `C[C@H](NC(=O)[C@@H]1CCC(=O)N1)C(=O)N1CCC[C@H]1C(N)=O` ([pGlu]-Ala-Pro-NH2), in assay [3], the Activity was found to be 0%. Besides, in the assay with Rattus norvegicus [1], 80 mg/kg produced 0% inhibition in vivo. `NC(=O)[C@@H]1CCCN1C(=O)CNC(=O)[C@@H]1CCC(=O)N1` ([pGlu]-Gly-Pro-NH2) had an Activity in assay [3] of 0%. The compound also gave an inhibition in vivo at 80 mg/kg in the assay on Rattus norvegicus [1] of 10%.

On to `CC[C@H](C)[C@H](NC(=O)[C@@H]1CCC(=O)N1)C(=O)N1CCC[C@H]1C(N)=O` ([pGlu]-Ile-Pro-NH2), for which the Activity in assay [3] is on record as 0.2%. Moreover, testing at 80 mg/kg with Rattus norvegicus [1] gave an inhibition in vivo of 10%.

As for `CSCC[C@H](NC(=O)[C@@H]1CCC(=O)N1)C(=O)N1CCC[C@H]1C(N)=O` ([pGlu]-Met-Pro-NH2), the Activity in assay [3] was found to be 1%. Besides, the inhibition in vivo at 80 mg/kg in the assay on Rattus norvegicus [1] turned out to be 40%.

Compound `NC(=O)[C@@H]1CCCN1C(=O)[C@H](Cc1ccccc1)NC(=O)[C@@H]1CCC(=O)N1` ([pGlu]-Phe-Pro-NH2) registered an inhibition in vivo at 80 mg/kg in the assay with Rattus norvegicus [1] of 40%. Consider `CC(C)(C)OC[C@H](NC(=O)[C@@H]1CCC(=O)N1)C(=O)N1CCC[C@H]1C(N)=O` ([pGlu]-Ser(tBu)-Pro-NH2), for which, in assay [3], the Activity amounted to 0.2%. For the same compound, at 80 mg/kg the inhibition in vivo in the assay on Rattus norvegicus [1] was 0%.

In assay [3], `C[C@@H](O)[C@H](NC(=O)[C@@H]1CCC(=O)N1)C(=O)N1CCC[C@H]1C(N)=O` ([pGlu]-Thr-Pro-NH2) displayed an Activity of 25.7%. Also, the ED50 in the assay on Rattus norvegicus [4] (setting [8]) is 80 mg/kg. On the same counts, the results for `CC(C)[C@H](NC(=O)[C@@H]1CCC(=O)N1)C(=O)N1CCC[C@H]1C(N)=O` ([pGlu]-Val-Pro-NH2) are 3.1% and > 80 mg/kg. Taken in the same sequence, the figures for `CC[C@H](NC(=O)[C@@H]1CCC(=O)N1)C(=O)N1CCC[C@H]1C(N)=O` ([pGlu]-[Abu]-Pro-NH2) were 0% and ≥ 80 mg/kg. Take `NC(=O)[C@@H]1CCCN1C(=O)[C@H](CC1CCCCC1)NC(=O)[C@@H]1CCC(=O)N1` ([pGlu]-[Cha]-Pro-NH2): the Activity in assay [3] is 45.6%. In addition, the inhibition in vivo at 80 mg/kg with Rattus norvegicus [1] was found to be 20%. Take `CCCC[C@H](NC(=O)[C@@H]1CCC(=O)N1)C(=O)N1CCC[C@H]1C(N)=O` ([pGlu]-[Nle]-Pro-NH2): in assay [3], the Activity is given as 3.8%. Moreover, the median effective dose (ED50) in the assay with Rattus norvegicus [4] (setting [8]) was 16.8 mg/kg. As to `CCC[C@H](NC(=O)[C@@H]1CCC(=O)N1)C(=O)N1CCC[C@H]1C(N)=O` ([pGlu]-[Nva]-Pro-NH2), in assay [3], the Activity is 0%. Besides, in the assay on Rattus norvegicus [4] (setting [8]), the ED50 is 11.4 mg/kg. In assay [3], `NC(=O)[C@@H]1CCCN1C(=O)[C@H](Cc1c[nH]cn1)NC(=O)[C@@H]1CCC(=O)N1` [PROTIRELIN] registered an Activity of 100%. The same compound gave an inhibition in vivo at 80 mg/kg with Rattus norvegicus [1] of 40%. This compound gave an ED50 in the assay with Rattus norvegicus [7] of 113 mg/kg.
